Screens deposited in PubChem BioAssay by several laboratories.
S1P4 ag: agonists of human S1P4 receptor; activation, % at 4.98 µM; S1P4-expressing cell line, agonist reporter assay; O95977; 220,000 tested, 0.35% active; AID 1509; in the data active = activation above about 11%
Target sequence (O95977 whole entry, looked up): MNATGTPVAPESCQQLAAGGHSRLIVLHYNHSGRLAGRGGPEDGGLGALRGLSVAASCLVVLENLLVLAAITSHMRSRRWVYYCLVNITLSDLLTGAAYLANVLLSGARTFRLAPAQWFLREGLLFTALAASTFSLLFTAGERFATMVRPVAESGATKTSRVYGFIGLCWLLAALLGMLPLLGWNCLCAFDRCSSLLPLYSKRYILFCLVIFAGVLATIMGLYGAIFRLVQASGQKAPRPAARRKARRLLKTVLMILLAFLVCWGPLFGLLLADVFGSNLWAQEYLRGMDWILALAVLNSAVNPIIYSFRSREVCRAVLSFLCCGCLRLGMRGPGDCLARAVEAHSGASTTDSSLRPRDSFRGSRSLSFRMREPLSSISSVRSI
S1P4 antagonist: blocks the human S1P4 receptor; O95977; S1P4-expressing cells, antagonist mode, reporter read-out; inhibition, % at 4.98 µM; 220,000 tested, 0.26% active; AID 1510; in the data active = inhibition above about 29%
L major viab: Leishmania major promastigote growth inhibition | 200,000 tested, 9% active | AID 1063 | inhibition, % at 10 µM | Leishmania major promastigotes, resazurin fluorescence viability; in the data active = inhibition above about 50%;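 also: promastigotes grown with compound for 44 hours at 28 °C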
S1P3 antag: S1P3 (human) receptor antagonism | Q99500 | CHO S1P3 NFAT-BLA reporter, FRET fluorescence, antagonist mode | inhibition, % at 4.98 µM | 170,000 tested, 0.27% active | AID 485;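 active = inhibition above the plate cutoff, the mean inhibition of test wells on that plate plus 3 SD, cut at about 28% in these data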;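 also: cells challenged with S1P at its EC80 of 0.8 µM; blue over green emission ratio from cleaved BLA substrate after 4 h stimulation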
Mdm2 ligase inh: Mdm2 E3 ligase (human) inhibition; AID 1230; Q00987; cell-based MDM2 ubiquitination luciferase reporter, 2 h; 0 = plate control, 100 = twice control, blank-subtracted; 210,000 tested, 0.11% active; signal enhancement, % at 5 µM;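 active = signal enhancement of 30% or more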;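 also: luminescence tracks abundance of the self-degrading MDM2-luciferase fusion protein; higher signal means inhibition of MDM2 E3 ligase activity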
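System: stable MDM2–luciferase fusion reporter cells / Input: 2000 cells seeded into each well / Schedule: 4 h settle plus 2 h compound, 37 °C / Compound: single-point 5 µM / Buffer or medium: cells held in DMEM / Benchmarks: control and blank well means / Evaluation: percent signal gain over controls, blank-subtracted / Measured by: luciferase luminescence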
Hits are given with their value. The full list was thinned out, with hits kept by preference.

COc1ccc(N(CC(=O)NCc2cccnc2)S(=O)(=O)c2c(C)nn(C)c2C)cc1 was read as S1P4 ag inactive, S1P4 antagonist inactive, L major viab inactive, S1P3 antag inactive and Mdm2 ligase inh inactive.
For Cc1cc(C)c(C#N)c(SCC(=O)NC(C)(C)C)n1 the results were S1P4 ag inactive, S1P4 antagonist inactive, L major viab inactive and Mdm2 ligase inh inactive.
O=C(O)C1CC1C(=O)N1CCN(c2ccc(Cl)c(Cl)c2)CC1 (stereo unspecified) was read as S1P4 ag inactive, S1P4 antagonist inactive, L major viab 88 and Mdm2 ligase inh inactive.
Screening COc1ccc(NC(=O)CSc2nc(N)c3cc4c(nc3n2)CCCC4)c(OC)c1 returned S1P4 ag inactive, S1P4 antagonist inactive, L major viab inactive and Mdm2 ligase inh inactive.
`COC(OC)c1ccc(C#N)c(=O)[nH]1` gave S1P4 ag inactive, S1P4 antagonist inactive, L major viab inactive, S1P3 antag inactive and Mdm2 ligase inh inactive.
`CCn1c(/C=C2\C(=O)N(C(C)C)c3ccccc32)nc2ccccc2c1=O` gave S1P4 ag inactive, S1P4 antagonist inactive, S1P3 antag inactive and Mdm2 ligase inh inactive.
Screening Cc1cc(C)n(-c2cc(N3CCN(C(=O)c4ccccc4C)CC3)ccc2[N+](=O)[O-])n1 returned S1P4 ag inactive, S1P4 antagonist inactive and L major viab inactive.
`CC(=O)N(c1cccc(Br)c1)C1C=CS(=O)(=O)C1` (stereo unspecified) gave S1P4 ag inactive, S1P4 antagonist inactive, L major viab inactive, S1P3 antag inactive and Mdm2 ligase inh inactive.
NC(=O)C1(C(N)=O)OC1c1ccc(Cl)c(Cl)c1 (stereo unspecified) was read as S1P4 ag inactive, S1P4 antagonist inactive, S1P3 antag inactive and Mdm2 ligase inh inactive.
`O=C(c1ccc(S(=O)(=O)Nc2ccc(F)cc2)cc1)N1CCN(c2ccccn2)CC1` gave S1P4 ag inactive, S1P4 antagonist inactive, L major viab 99.3, S1P3 antag inactive and Mdm2 ligase inh inactive.
`CCOC(=O)c1[nH]c2ccccc2c1NC(=O)Nc1ccc(OC)cc1` gave S1P4 ag inactive, S1P4 antagonist inactive, L major viab inactive and Mdm2 ligase inh inactive.
O=C(CCSc1ccc(Cl)cc1)c1cccs1 was read as S1P4 ag inactive, S1P4 antagonist inactive, L major viab 69.6 and Mdm2 ligase inh inactive.
CN(c1ccc(OCC(=O)Nc2nc(-c3ccccc3)cs2)cc1)S(=O)(=O)c1ccc(F)cc1 was read as S1P4 ag inactive, S1P4 antagonist inactive, L major viab 97, S1P3 antag inactive and Mdm2 ligase inh inactive.
CN(C)c1ccc(NC(=O)CN2CCC(O)(c3ccccc3)CC2)cc1 was read as S1P4 ag inactive, S1P4 antagonist inactive, L major viab inactive, S1P3 antag inactive and Mdm2 ligase inh inactive.
CN1CCN(c2ccc(Cl)cc2NC(=O)c2ccc(S(=O)(=O)N3CCCCCC3)cc2)CC1 was read as S1P4 ag inactive, S1P4 antagonist inactive, L major viab 88.0, S1P3 antag inactive and Mdm2 ligase inh inactive.
`Cc1cc(C(C)(C)C)ccc1OCCOCCN1CCCC1` gave S1P4 ag inactive, S1P4 antagonist inactive, L major viab 96, S1P3 antag inactive and Mdm2 ligase inh inactive.
`Cc1ccc(C(=O)Nc2nc(-c3cccnc3)cs2)o1` gave S1P4 ag inactive, S1P4 antagonist inactive, L major viab inactive and Mdm2 ligase inh inactive.
`CC(=O)Oc1ccc2c(C)cc(=O)oc2c1` gave S1P4 ag inactive, S1P4 antagonist inactive, L major viab inactive and Mdm2 ligase inh inactive.
For Cc1ccc2nc(/C(C#N)=C\c3cc(C)n(-c4cccc([N+](=O)[O-])c4)c3C)[nH]c2c1 the results were S1P4 ag inactive, S1P4 antagonist inactive, L major viab 85 and Mdm2 ligase inh inactive.
`Cc1ccc(Cl)cc1NC(=S)N(CCCN1CCOCC1)Cc1ccccn1` gave S1P4 ag inactive, S1P4 antagonist inactive, L major viab inactive, S1P3 antag inactive and Mdm2 ligase inh inactive.
Cc1ccc(SCCNC(=O)c2ccccc2)cc1 was read as S1P4 ag inactive, S1P4 antagonist inactive, L major viab inactive and Mdm2 ligase inh inactive.
Screening CCOC(=O)C1CCC(CN(Cc2ccccc2C)S(=O)(=O)c2ccc([N+](=O)[O-])cc2)CC1 (stereo unspecified) returned S1P4 ag inactive, S1P4 antagonist inactive, L major viab 86, S1P3 antag inactive and Mdm2 ligase inh inactive.
Screening Cc1ccc(N(CCC#N)C(=O)CN2C(=O)NC(Cc3ccccc3)C2=O)cc1 (stereo unspecified) returned S1P4 ag inactive, S1P4 antagonist inactive, L major viab inactive, S1P3 antag inactive and Mdm2 ligase inh inactive.
Cc1ccc(C)c(N2CCN(C(=O)c3ccc(NS(=O)(=O)c4c(C)noc4C)cc3)CC2)c1 was read as S1P4 ag inactive, S1P4 antagonist inactive, L major viab 93, S1P3 antag inactive and Mdm2 ligase inh inactive.
CCOC(=O)c1ccc(NC(=O)C2(c3ccccc3)CCOCC2)cc1 was read as S1P4 ag inactive, S1P4 antagonist inactive, L major viab inactive and Mdm2 ligase inh inactive.
Screening Cc1cc(SCC(=O)NC(=O)c2cccn2C)nc2ccccc12 returned S1P4 ag inactive, S1P4 antagonist inactive and S1P3 antag inactive.
Screening Cc1ccc(S(=O)(=O)Nc2ccccc2-c2ccccc2NS(=O)(=O)c2ccc(C)cc2)cc1 returned S1P4 ag inactive, S1P4 antagonist inactive, L major viab 96 and Mdm2 ligase inh inactive.
For CC(=O)OCCNc1cc(N2CCN(C)CC2)c2noc3c2c1C(=O)c1ccccc1-3 the results were S1P4 ag inactive, S1P4 antagonist inactive, L major viab inactive, S1P3 antag inactive and Mdm2 ligase inh inactive.
`OCCC1CN(Cc2ccc(-c3ccco3)cc2)CCN1Cc1ccsc1` (stereo unspecified) gave S1P4 ag inactive, S1P4 antagonist inactive, L major viab 76, S1P3 antag inactive and Mdm2 ligase inh inactive.
COc1ccc2c(c1)c1nnc(SC)nc1n2C was read as S1P4 ag inactive, S1P4 antagonist inactive, L major viab 95.7, S1P3 antag inactive and Mdm2 ligase inh inactive.
COc1ccc(CCNC(=O)Cc2cccs2)cc1 was read as S1P4 ag inactive, S1P4 antagonist inactive, L major viab 56.4, S1P3 antag inactive and Mdm2 ligase inh inactive.
`CCOC(=O)c1ccc(N=c2sc(C(=O)OC)cc(=O)n2-c2ccc(C(=O)OCC)cc2)cc1` gave S1P4 ag inactive, S1P4 antagonist inactive, L major viab 99.6 and S1P3 antag inactive.
Screening CN(C)CCCOc1ccc(Cl)cc1Br returned S1P4 ag inactive, S1P4 antagonist inactive, L major viab 61.7 and Mdm2 ligase inh inactive.
